The record followed here is ChEMBL document CHEMBL4118207, “Docking Screens for Dual Inhibitors of Disparate Drug Targets for Parkinson's Disease” (J Med Chem, 2018).

Calls of active or inactive are those of the source. The rule behind the calls is not given here.

Data set [1] concerns the target T1, Amine oxidase [flavin-containing] B (Homo sapiens, UniProt P27338).
T1 sequence (P27338 whole entry): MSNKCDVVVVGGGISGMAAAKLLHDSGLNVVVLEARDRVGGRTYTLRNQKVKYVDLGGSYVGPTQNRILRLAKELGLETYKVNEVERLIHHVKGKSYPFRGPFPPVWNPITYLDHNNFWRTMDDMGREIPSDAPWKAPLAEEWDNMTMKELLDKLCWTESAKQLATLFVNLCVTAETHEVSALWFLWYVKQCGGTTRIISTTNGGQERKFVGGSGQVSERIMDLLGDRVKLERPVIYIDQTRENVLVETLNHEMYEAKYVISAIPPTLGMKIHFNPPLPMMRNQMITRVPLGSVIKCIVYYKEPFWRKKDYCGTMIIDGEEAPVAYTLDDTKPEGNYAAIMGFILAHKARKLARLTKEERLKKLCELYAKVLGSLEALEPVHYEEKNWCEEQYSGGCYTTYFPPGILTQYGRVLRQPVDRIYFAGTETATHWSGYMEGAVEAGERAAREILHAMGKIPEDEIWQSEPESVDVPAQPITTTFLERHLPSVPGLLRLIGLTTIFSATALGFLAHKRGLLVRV
In words: Inhibition of recombinant human MAO-B expressed in baculovirus infected BTI insect cells using tyramine as substrate preincubated for 30 mins followed by substrate addition measured after 60 mins in presence of Triton X-100 by amplex red reagent based fluorescence assay. Particulars: 1 h.

The target in data set [2] is T2, Adenosine receptor A2a (Homo sapiens, UniProt P29274). As to the kind of experiment: Displacement of [3H]ZM241385 from A2A receptor in human HeLa cell membranes after 30 mins by beta-scintillation counting method.
Data set [3] has as its target T1, Amine oxidase [flavin-containing] B. In words: Inhibition of recombinant human MAO-B expressed in baculovirus infected BTI insect cells using tyramine as substrate preincubated for 30 mins followed by substrate addition measured after 60 mins by amplex red reagent based fluorescence assay. Put shortly: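 Recombinant human MAO-B, final 1 U/mL, in 50 mM Tris-HCl pH 7.5 with 0.05% CHAPS and 1% DMSO. Compounds dosed acoustically over 10^-9 to 10^-4 range, preincubated 30 min at room temperature. Interference controlled without enzyme, with added H2O2.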

In data set [4] the target is T2, Adenosine receptor A2a. In words: Displacement of [3H]ZM241385 from A2A receptor in human HeLa cell membranes at 30 uM after 30 mins by beta-scintillation counting method relative to control.
In data set [5] the target is T1, Amine oxidase [flavin-containing] B. As to the kind of experiment: Inhibition of recombinant human MAO-B expressed in baculovirus infected BTI insect cells at 30 uM using tyramine as substrate preincubated for 30 mins followed by substrate addition measured after 60 mins by amplex red reagent based fluorescence assay relative to control. Particulars: 1 h.
For data set [6], the target named is T2, Adenosine receptor A2a. As to the kind of experiment: Displacement of [3H]ZM241385 from A2A receptor in human HeLa cell membranes at 10 uM after 30 mins by beta-scintillation counting method.
For data set [7], the target named is T2, Adenosine receptor A2a. As to the kind of experiment: Antagonist activity at human A2A receptor expressed in CHO cells assessed as inhibition of NECA-stimulated cAMP accumulation at 1 uM preincubated for 15 mins followed by NECA addition measured after 15 mins by enzyme immunoassay. In kind it is functional, cell-based. In a few lines:
(§1)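 CHO cells stably transfected with human A2A receptor, seeded 10^4 cells/well 24 h before assay. Washed in DMEM/F-12 with 25 mM Hepes pH 7.4, then switched to the same buffer plus 20 µM rolipram. Compound preincubated 15 min at 37 °C, NECA added at several concentrations for 15 min at 37 °C. cAMP measured by enzyme immunoassay.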

In the next data set the test system is SH-SY5Y. In words: Cytoprotection against 6-OHDA-induced neurotoxicity in human SH-SY5Y cells assessed as reduction in 6-OHDA-induced cell viability decrease at 0.15 uM preincubated for 3 hrs followed by 6-OHDA addition measured after 24 hrs by resazurin dye based assay relative to control. It is filed as functional. Put shortly: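 Human SH-SY5Y cells seeded 2.5 x 10^4/well in phenol-red-free DMEM with 1% FBS and 10 µM retinoic acid for 72 h to differentiate. Compound (0.1% v/v DMSO) pretreatment 3 h, then freshly prepared 20 µM 6-OHDA in saline/0.007% ascorbic acid for 24 h. Resazurin (0.02 mg/mL final) added for 2 h as the viability read-out.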

Data set [8] concerns the target T1, Amine oxidase [flavin-containing] B. In words: Inhibition of recombinant human MAO-B expressed in baculovirus infected BTI insect cells at 10 uM using tyramine as substrate preincubated for 30 mins followed by substrate addition measured after 60 mins by amplex red reagent based fluorescence assay. Conditions: 1 h. Put shortly: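 Human recombinant MAO-B (final 1 U/mL) in 50 mM Tris-HCl pH 7.5, 0.05% CHAPS, 1% DMSO. Compound added from DMSO stock and pre-incubated 30 min at room temperature. Reaction started with tyramine (10 µM in 2-fold mix) and run 60 min at room temperature. HRP (final 0.1 U/mL) plus Amplex Red (final 10 µM) added; resorufin read at ex 535/em 590 nm over 30 min.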

For data set [9], the target named is T2, Adenosine receptor A2a. In words: Antagonist activity at human A2A receptor expressed in CHO cells assessed as inhibition of NECA-stimulated cAMP accumulation at 100 nM preincubated for 15 mins followed by NECA addition measured after 15 mins by enzyme immunoassay. In kind it is functional, cell-based. In a few lines: as §1

T2 sequence (P29274 whole entry): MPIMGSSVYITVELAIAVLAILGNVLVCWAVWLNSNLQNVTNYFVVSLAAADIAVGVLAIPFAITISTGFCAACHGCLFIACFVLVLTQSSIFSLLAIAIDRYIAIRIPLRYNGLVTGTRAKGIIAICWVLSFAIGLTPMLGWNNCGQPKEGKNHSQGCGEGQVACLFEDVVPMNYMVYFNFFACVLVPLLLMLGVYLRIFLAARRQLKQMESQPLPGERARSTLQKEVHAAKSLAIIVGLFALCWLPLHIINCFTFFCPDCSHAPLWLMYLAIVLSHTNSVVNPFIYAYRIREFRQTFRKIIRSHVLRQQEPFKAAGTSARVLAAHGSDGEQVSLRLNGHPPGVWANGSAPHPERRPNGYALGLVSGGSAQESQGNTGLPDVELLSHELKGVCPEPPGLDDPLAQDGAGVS

Turning to `Cc1ccc(COC(=O)c2nn(-c3ccccc3)nc2N)cc1`, in [1], the “inhibition (INH)” value was “Active”. The compound further returned a Ki on Adenosine receptor A2a [2] of 150 nM. The IC50 in [3] came to 3800 nM.
Compound `C[C@@H]1Oc2ccc(Nc3ncnc4c3oc3ccccc34)cc2NC1=O` registered a Ki on Adenosine receptor A2a [2] of 1200 nM. Also, on Adenosine receptor A2a [4], the inhibition was greater than 60%. For the same compound, the IC50 in data set [3] was found to be 1700 nM. Besides, the inhibition at 30 µM in data set [5] is greater than 70%.
For `Cc1cccc(C(=O)Nc2nc3ccccc3[nH]2)c1`, the inhibition entry at Adenosine receptor A2a [6] was “inactive”.
As for `Nc1nn(-c2ccc(Cl)cc2)nc1C(=O)CCc1ccccc1`, the inhibition result at Adenosine receptor A2a [6] was “inactive”.
In turn, `Nc1nn(-c2ccccc2)nc1C(=O)OCc1ccccc1` displayed a Ki on Adenosine receptor A2a [2] of 31 nM. The compound also had an inhibition at Adenosine receptor A2a [4] greater than 60%. The IC50 in data set [3] was determined as 380 nM. For the same compound, the inhibition at 30 µM in data set [5] is greater than 70%.
Take `Cc1ccccc1C(=O)Nc1nc2ccccc2[nH]1`: on Adenosine receptor A2a [6], the inhibition result was “inactive”.
For `Cc1ccc(C(=O)Nc2nc3ccccc3[nH]2)cc1`, the inhibition entry on Adenosine receptor A2a [6] is “inactive”.
With `O=C(Nc1nc2cccc(Cl)c2[nH]1)c1ccccc1`, the inhibition result on Adenosine receptor A2a [7] was “Active”. Also, on Adenosine receptor A2a [2], affinity was put at a Ki of 99 nM. For the same compound, the Activity in the data set with SH-SY5Y came out at 14%.
Take `Nc1nn(-c2ccccc2)nc1C(=O)O`: the inhibition entry on Adenosine receptor A2a [6] was “inactive”. The “inhibition (INH)” value in data set [8] is “Not Active”.
As to `O=C(Nc1nc2ccccc2[nH]1)c1ccccc1`, in data set [1], the “inhibition (INH)” value is “Active”. The same compound gave a Ki at Adenosine receptor A2a [2] of 2700 nM. The inhibition on Adenosine receptor A2a [4] is greater than 60%. Also, the IC50 in [3] is 5000 nM. For the same compound, in data set [5], the inhibition at 30 µM is greater than 70%.
As to `COc1cccc(C(=O)Nc2nc3ccccc3[nH]2)c1`, the inhibition result at Adenosine receptor A2a [6] was “inactive”.
On Adenosine receptor A2a [2], `Cc1ccccc1COC(=O)c1nn(-c2ccccc2)nc1N` yielded a Ki of 49 nM. Moreover, the IC50 in data set [3] was 500 nM.
For the compound `Cc1ccc2nc(NC(=O)c3ccccc3)[nH]c2c1`, on Adenosine receptor A2a [6], the inhibition result is “inactive”.
Take `Nc1nn(-c2ccccc2)nc1C(=O)CCc1ccccc1`: the inhibition result on Adenosine receptor A2a [6] is “inactive”. For the same compound, the Ki on Adenosine receptor A2a [2] turned out to be 2000 nM.
Regarding `Cc1cccc(-n2nc(N)c(C(=O)CCc3ccccc3)n2)c1`, the inhibition result at Adenosine receptor A2a [6] is “inactive”. At Adenosine receptor A2a [2], this compound came in with a Ki of 250 nM.
In the case of `Nc1nn(-c2ccccc2Cl)nc1C(=O)CCc1ccccc1`, at Adenosine receptor A2a [6], the inhibition entry is “inactive”. Besides, on Adenosine receptor A2a [2], the affinity, expressed as Ki, was 630 nM.
As to `COc1cccc(CO)c1`, on Adenosine receptor A2a [6], the inhibition result is “inactive”. Moreover, in data set [8], the “inhibition (INH)” value was “Not Active”.
Regarding `COc1cccc2nc(NC(=O)c3ccccc3)[nH]c12`, on Adenosine receptor A2a [6], the inhibition result is “inactive”. The compound further had a Ki at Adenosine receptor A2a [2] of 530 nM.
Consider `Cc1ccc(C(=O)Nc2nc3ccccc3[nH]2)cc1C`, for which, on Adenosine receptor A2a [6], the inhibition entry was “inactive”.
Turning to `Nc1nn(-c2ccccc2)nc1C(=O)NCc1ccccc1`, the inhibition result at Adenosine receptor A2a [6] is “inactive”. On Adenosine receptor A2a [2], this compound yielded a Ki of 23 nM.
As for `Cc1ccc(-n2nc(N)c(C(=O)CCc3ccccc3)n2)cc1`, at Adenosine receptor A2a [6], the inhibition entry was “inactive”.
With `Cc1ccccc1-n1nc(N)c(C(=O)CCc2ccccc2)n1`, on Adenosine receptor A2a [6], the inhibition result is “inactive”.
In the case of `O=C(Nc1nc2ccccc2[nH]1)c1ccccc1O`, the inhibition entry on Adenosine receptor A2a [6] was “inactive”.
Consider `Cn1c(=O)c2c(nc(/C=C/c3cccc(Cl)c3)n2C)n(C)c1=O`, for which, in the data set on SH-SY5Y, the Activity is 13%.
On Adenosine receptor A2a [2], `COc1cccc(COC(=O)c2nn(-c3ccccc3)nc2N)c1` registered a Ki of 19 nM. Besides, at Adenosine receptor A2a [4], the inhibition was greater than 60%. The inhibition entry at Adenosine receptor A2a [9] was “Active”. Moreover, the Activity with SH-SY5Y was 13%.
